Where “and” joins values, the source holds several entries; their conditions need not be identical. Equal values may be shown once.

Assay [1] can be described thus: Maximum velocity for semicarbazide-sensitive amine oxidase (SSAO) of human, mouse or rat crude membranes. The format is cell membranes. The settings on record: Membrane. The gist of the method:
(§1)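 Crude membranes from human, rat or mouse adipocytes, made by hypo-osmotic lysis in 20 mM HES buffer with antiproteases (around 50 µg protein/assay). Incubated 30 min at 37 °C over a range of amine concentrations. H2O2 read spectrophotometrically with peroxidase, homovanillic acid and aminoantipyrine at 498 nm. Km and Vmax taken from Eadie-Hofstee plots; Vmax/Km ratio also given. Means ± SEM of 3-4 experiments.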

The nature of assay [2]: Ratio of Vmax/Km for human, mouse or rat SSAO. A digest of the protocol: as §1

For the compound `COc1cccc(CN)c1OC`, in assay [1], the Vmax (nmol/min/mg protein) was 1.1 and 3.2. As to `NCc1ccc(S(N)(=O)=O)cc1`, in assay [2], the Ratio is 0.007 and 0.01.

As for `NCc1cccc2ccccc12`, the Ratio in assay [2] was 0.28 and 0.66 and 0.5.
